Assay results: PubChem BioAssay AID822 (SRMLSC, 2007)
Active and inactive are the calls of the source.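 Rule for the calls: active = half-maximal effective dose for blocking growth of human endothelial cells at most 100 µM; inactive = the rest.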

These compounds were tested on HUVEC proliferation, viability ATP luminescence (assay: growth suppression of umbilical vein endothelial cells – cell-based, HUVEC, ATP luminescence, dose response (AID 822);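 note: cells exposed to compound for 72 h before the ATP read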).
In short: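 Material: HUVEC. Input: 1250 cells per well. Medium: endothelial basal medium (EBM) with 2% fetal bovine serum, collagen-coated wells. Compound: 0.039–20 µM, 0.2% DMSO. Times: compound treatment 72 h, 37 °C. Technique: CellTiter-Glo ATP luminescence. Read-out basis: % viability and fitted EC50. Format: collagen-coated multiwell plates.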
O=C(CN1CCCC1)Nc1ccc(-c2nc3cc(NC(=O)CN4CCCC4)ccc3o2)cc1 was tested, and the EC50 was 18.9 µM.
For CCn1c(SCC(N)=O)nnc1-c1ccc2[nH]c(C)c(C)c2c1, the EC50 was > 10 µM (inactive).
In the case of OCCNc1nc2ccccc2n1-c1ncnc2sc3c(c12)CCC3, the EC50 is reported as 11.4 µM.
Cc1cccc(NC(=O)c2cc(NC(=O)c3ccco3)ccc2N2CCCCC2)c1 showed an EC50 of 13.3 µM.
With CCN(CC)c1ccc2c(c1)oc(=O)c1c(Cl)cc(=O)oc12 the EC50 was 2.05 µM.
With CCc1cc(-c2n[nH]c(C)c2Oc2ccc(C(C)C)cc2)c(O)cc1O the EC50 was 6.36 µM.
For Cc1ccccc1-c1nc(CN2CCC(C(=O)NCCC3=CCCCC3)CC2)c(C)o1, the EC50 was 6.73 µM.
Oc1c(C(Nc2ccccn2)c2ccccn2)ccc2cccnc12 (stereo not drawn) showed an EC50 of 17.8 µM.
Cc1cccc(C)c1N1CCN(c2ccc3nnc(C(F)(F)F)n3n2)CC1 was tested, and the EC50 was 5.78 µM.
Cc1cc(NC(=O)CSc2nc3c(sc4ccccc43)c(=O)n2CCCN2CCOCC2)n[nH]1 gave an EC50 of 18.2 µM.
Work on Cc1ccc(-c2csc3ncnc(Sc4nnc(CN5CCCCCC5=O)o4)c23)cc1 yielded an EC50 of 5.55 µM.
Compound COc1cc(-c2nc(-c3ccc(NC(=O)c4ccc(Br)o4)cc3)no2)cc(OC)c1OC has an EC50 of 7.42 µM.
With CCOc1cc(S(=O)(=O)N2CC=C(c3ccc(F)cc3)CC2)c(OCC)cc1-n1cnnn1 the EC50 was 20 µM.
O=c1cc(-c2ccccc2)[nH]n1-c1nc2ccccc2[nH]1 gave an EC50 of 6.25 µM.
Compound Cc1nn(Cc2c(Cl)cccc2Cl)c(C)c1NC(=O)c1cc(C(C)C)on1 has an EC50 of 13.6 µM.
Compound CCCc1ccc(-c2cc(NC(=O)CSc3n[nH]c(N)n3)n(-c3ccccc3)n2)cc1 has an EC50 of 8.38 µM.
For O=C(/C=C/c1ccc(Cl)cc1)c1cccnc1, the EC50 was 17.2 µM.
O=C(CCC1CCCC1)c1c(O)c2ccccc2oc1=O gave an EC50 of 4.67 µM.
Cc1cccc2c1N(CCCOc1ccc(C(C)(C)C)cc1)C(=O)C2=O showed an EC50 of 9.1 µM.
COC(=O)C(CC(=O)c1ccc(Br)cc1)n1ccnc1 (stereo not drawn) was tested, and the EC50 was 9.3 µM.
O=C(Nc1nnc(-c2ccc3c(c2)CCCC3)o1)c1ccc(Cl)cc1Cl gave an EC50 of 2.25 µM.
CCOC(=O)C(C(C)=O)c1c(Br)c(O)c(O)c2c(C(=O)c3ccc(C)cc3)coc12 (stereo not drawn) showed an EC50 of 7.17 µM.
For c1ccc(-c2nccc(-c3ccc(-n4cnc5ccccc54)cc3)n2)cc1, the EC50 was 14.9 µM.
COc1ccccc1C1CC(c2c(-c3ccccc3)c3cc(Cl)ccc3[nH]c2=O)=NN1S(C)(=O)=O (stereo not drawn) was tested, and the EC50 was 8.65 µM.
Compound N=c1n(CCN2CCCCC2)c2ccccc2n1CC(O)c1cccc(Br)c1 (stereo not drawn) has an EC50 of 9.51 µM.
CCOC(=O)COc1ccc(S(=O)(=O)NCCC2=CCCCC2)cc1 showed an EC50 of 11.9 µM.
With Cn1cc(SCC(=O)Nc2nc3ccccc3s2)c2ccccc21 the EC50 was 6.29 µM.
CC(=O)n1cc(-c2ccncc2)c2ccccc21 was tested, and the EC50 was > 10 µM (inactive).
COc1ccc(-c2cc(C#N)nc(N3CCNCC3)n2)cc1 was tested, and the EC50 was 12.8 µM.
Work on COc1ccc(CN=C(C)c2c(C(F)(F)F)[nH]n(-c3nc4ccccc4s3)c2=O)cc1 yielded an EC50 of 5.87 µM.
CC1CCN(S(=O)(=O)c2ccc(NC(=O)Cn3nnc(-c4ccccc4F)n3)cc2)CC1 showed an EC50 of 6.62 µM.
With Cc1ccc2nc(NC(=O)CSc3ncnc4c3oc3ccccc34)sc2c1 the EC50 was 5.79 µM.
For Cc1ccc2c(c1)c1c(n2CC(O)Cn2c(C)nc3ccccc32)CCCC1 (stereo not drawn), the EC50 was 10.6 µM.
For Fc1ccc2c(Cl)c(-c3nnc(-c4cccs4)o3)sc2c1, the EC50 was 8.06 µM.
CCOC(=O)c1c(NC(=O)CCl)sc(C(=O)N(CC)CC)c1C showed an EC50 of 12.3 µM.
COC(=O)COc1ccc(S(=O)(=O)NCCC2=CCCCC2)cc1 was tested, and the EC50 was 10.4 µM.
For Cc1oc(-c2ccc(Cl)cc2)nc1CN1CCC(C(=O)N2CCN(Cc3ccccc3)CC2)CC1, the EC50 was 8.43 µM.
Cc1cc(=O)[nH]c2ccc(Cl)cc12 was tested, and the EC50 was > 10 µM (inactive).
Work on COc1cc2nc(NCCCN3CCN(C)CC3)n3nc(-c4ccccc4)nc3c2cc1OC yielded an EC50 of 10.5 µM.
CCOC(=O)N1CCC(c2cc(=O)n3[nH]c(C)c(-c4ccc(F)cc4)c3n2)CC1 gave an EC50 of 6.46 µM.
Compound CC1=C(SCCC#N)S/C(=C2\SC(C)=C(SCCC#N)S2)S1 has an EC50 of 9.1 µM.
Compound CN1CCN(Cc2cc(COCc3ccccc3)c3cccnc3c2O)CC1 has an EC50 of 6.08 µM.
Work on COc1ccc(CNC(=O)c2cc3c(C)nc4ccccc4c3o2)c(OC)c1 yielded an EC50 of 11.8 µM.
CCn1c2c(c3cc(Br)ccc31)CCC/C2=N\O was tested, and the EC50 was 15.2 µM.
Compound Cc1ccc2[nH]c3c(N4CCN(Cc5ccc6c(c5)OCO6)CC4)ncnc3c2c1 has an EC50 of 9.97 µM.
Compound C=CCn1c(SCC(=O)c2c(N)n(CCC)c(=O)n(C)c2=O)nc2sc(CC)cc2c1=O has an EC50 of 14.9 µM.
Cc1ccc(C)c(N2CCN(CCCNC(=O)Cn3cc4c(n3)CCCCC4)CC2)c1 showed an EC50 of 10.9 µM.
In the case of N#Cc1nc(-c2ccc(OCc3ccccc3)cc2)oc1NCCCn1ccnc1, the EC50 is reported as 5.83 µM.
Cc1ccsc1/C=C/C1=Cc2c(sc(NC(=O)CSc3n[nH]c(N)n3)c2C#N)C(C)(C)C1 was tested, and the EC50 was 17.7 µM.
C=CCOC(=O)C1=C(C)NC(SCC(=O)Nc2nccs2)=C(C#N)C1c1cccs1 (stereo not drawn) showed an EC50 of 6.19 µM.
Cc1ccc(C2(C(F)(F)F)N=C3Sc4cc(C)cc(C)c4N3C(=O)N2)cc1 (stereo not drawn) was tested, and the EC50 was 11 µM.
In the case of COc1ccc2nc3oc(C(=O)N4CCN(c5ccccc5F)CC4)cc3cc2c1, the EC50 is reported as 15.5 µM.
In the case of CCOc1ccc2nc(NC(=O)CN3CCC(n4nnc5cc(F)ccc54)CC3)sc2c1, the EC50 is reported as 8.42 µM.
With O=C(CSc1nnc(-c2ccccc2O)o1)Oc1ccc(OCc2ccccc2)cc1 the EC50 was 10.1 µM.
Work on O=C(Nc1ccc(Cl)c(Cl)c1)C1=Cc2ccccc2OC1 yielded an EC50 of 7.93 µM.
In the case of CC(C)OCCCN1C(=O)c2[nH]nc(-c3ccccc3O)c2C1c1cccc(Cl)c1 (stereo not drawn), the EC50 is reported as 15.7 µM.
Work on COc1cc(N=c2ssnc2Cl)c(OC)cc1Cl yielded an EC50 of 20.9 µM.
Work on CCOC(=O)Cc1c(C)nc2c(-c3cccc(Br)c3)c[nH]n2c1=O yielded an EC50 of 3.01 µM.
In the case of CC(Nc1nc(N2CCN(S(C)(=O)=O)CC2)nc2ccccc12)c1ccccc1 (stereo not drawn), the EC50 is reported as 9.04 µM.
Work on COc1cc(/C=C(/C(=O)c2cccs2)c2nc3ccccc3[nH]2)cc(OC)c1O yielded an EC50 of 1.99 µM.
Work on COc1cc(-c2nnc(COc3ccc4cc(Br)ccc4c3)o2)cc(OC)c1OC yielded an EC50 of 12.1 µM.
Compound COc1ccc2nc(NC(=O)CSC3=NCCS3)sc2c1 has an EC50 of 4.95 µM.
With OC(COc1ccc(Cl)c2ccccc12)CN1CCN(c2ccccn2)CC1 (stereo not drawn) the EC50 was 12.3 µM.
In the case of COc1ccc(-c2cn3c(C)c(C(=O)Nc4cccc(NC(C)=O)c4)sc3n2)cc1, the EC50 is reported as 12.1 µM.
For O=C(CSc1ccc2c(c1)OCCO2)Nc1ccc(Cl)cn1, the EC50 was 5.53 µM.
With COC(=O)C1=C(O)/C(=C\c2ccc(CNC(=O)C(=O)Nc3ccc(C)cc3)o2)N=C1C the EC50 was 19.4 µM.
O=C(CC1CCCCC1)c1c(O)c2ccccc2oc1=O was tested, and the EC50 was 4.66 µM.
Compound Cc1cc(/C=N/n2cnnc2)c(C)n1-c1ccc(OCc2ccc(Cl)cc2Cl)cc1 has an EC50 of 4.39 µM.
In the case of Cc1sc2nc(SCC(=O)C(C)(C)C)n(Cc3ccco3)c(=O)c2c1C, the EC50 is reported as 13.9 µM.
In the case of C=CCOC(=O)C1=C(C)NC(SCC(=O)Nc2ccc(C)c(Cl)c2)=C(C#N)C1c1ccco1 (stereo not drawn), the EC50 is reported as 20.1 µM.
For CC(C)CNC(=O)c1coc(=O)c(Br)c1, the EC50 was > 10 µM (inactive).
With Cc1nc2sccn2c(=O)c1CCN1CCC(=C(c2ccc(F)cc2)c2ccc(F)cc2)CC1 the EC50 was 8.98 µM.
Work on CC1(C)Cc2c(c(N3CCOCC3)nc3snc(N)c23)CO1 yielded an EC50 of 11 µM.
With CC1=C(C(=O)OCc2ccc3c(c2)OCO3)C(c2ccccc2)NC(=O)N1 (stereo not drawn) the EC50 was 14.1 µM.
In the case of CC(=O)Nc1ccc(S(=O)(=O)N2CCN(c3nc(NC4CCCC4)c4ccccc4n3)CC2)cc1, the EC50 is reported as 4.96 µM.
Work on O=C(CCN1CCN(Cc2ccccc2)CC1)Nc1ccc(OCc2ccccc2)cc1 yielded an EC50 of 14.1 µM.
COC(=O)NC(=C(Cl)Cl)S(=O)(=O)c1ccccc1 gave an EC50 of 8.53 µM.
Compound N#CC1=C(N)Oc2cc(Nc3ccccc3)ccc2C1c1ccncc1 (stereo not drawn) has an EC50 of 1.32 µM.
